NadD inh = NadD (S. aureus) enzyme inhibition | purified NadD enzyme, colorimetric absorbance read-out | inhibition, % at 20 µM | actives 0.78% (n = 360,000) | AID 602399; in the data active = inhibition above about 26%
GalR3 antag = blocks the human galanin receptor 3. HEK293 GalR3-CNG cAMP membrane potential fluorescence; galR3 body fused to GalR1 C-terminus. inhibition, % at 3 µM. actives 0.44% (n = 360,000). O60755;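 active = inhibition above the screen-wide average plus 3 SD, cut at about 13% in these data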;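 note: forskolin and galanin both at EC90 stimulate the cells; cAMP rise reported by CNG channel membrane potential dye signal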
Target sequence (O60755 1-299 limits assumed): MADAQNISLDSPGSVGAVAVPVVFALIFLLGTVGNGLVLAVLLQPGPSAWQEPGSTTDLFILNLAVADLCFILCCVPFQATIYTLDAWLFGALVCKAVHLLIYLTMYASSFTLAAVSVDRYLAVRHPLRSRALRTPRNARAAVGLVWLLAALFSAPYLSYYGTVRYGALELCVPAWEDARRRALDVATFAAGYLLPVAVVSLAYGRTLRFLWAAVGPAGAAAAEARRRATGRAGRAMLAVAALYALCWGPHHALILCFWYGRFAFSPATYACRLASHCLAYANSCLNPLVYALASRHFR
MsrA act = activators of bovine methionine sulfoxide reductase A; purified bovine MsrA, absorbance read-out; activation, % at 10.6 µM; actives 0.3% (n = 360,000); AID 602163; in the data active = activation above about 7.5%
MsrA inhibitor = bovine MsrA inhibition | purified bovine MsrA, absorbance read-out | inhibition, % at 15.5 µM | actives 0.75% (n = 360,000) | AID 651718
NR2E3 ag-1 = NR2E3 (human) agonism | Q9Y5X4 | GST-NR2E3/biotin-RetCOR TR-FRET, 1536-well | inhibition of corepressor binding, % at 4.78 µM | actives 0.12% (n = 320,000);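 active = percent inhibition above the cutoff of mean plus 3 SD of all tested compounds, set per screening campaign, cut at about 20% in these data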
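Material: NR2E3–RetCOR corepressor complex / Incubation: Compound–protein incubation for 5 h at 4 °C / Dosing: compound at 4.8 µM, single dose / Detection: time-resolved FRET / Benchmarks: high control biotin, low control 0.6% DMSO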
NR2E3 ag-2 = agonists of human NR2E3 nuclear receptor; CHO-S Gal4-NCOR/VP16-NR2E3 two-hybrid, luciferase; actives 0.35% (n = 360,000); inhibition of corepressor binding, % at 3.98 µM; Q9Y5X4; AID 602229;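 active = inhibition above the mean of all tested compounds plus 3 SD, cut at about 70% in these data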;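 note: higher means lower luciferase signal from less NR2E3 corepressor binding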
MsrA inh confirm = confirmation of bovine MsrA inhibitors. inhibition, % at 15.5 µM. AID 651822. shares compounds with MsrA inhibitor. purified bovine MsrA, absorbance read-out. actives 41% (n = 2,300);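 note: coupled to thioredoxin reductase with NADPH and selenocystamine and DMSO as substrate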
A number is an active result; i = inactive; nt = not tested or not shown. An excerpt weighted towards active compounds, which were near 2.5% of everything screened. Cut-off read from the data, not from the text of the source, unless noted: active = inhibition above about 4.5%; inactive = the rest.

SMILES | NadD inh | GalR3 antag | MsrA act | MsrA inhibitor | NR2E3 ag-1 | NR2E3 ag-2 | MsrA inh confirm
Cc1c(C(=O)N2CCN(c3ccc(F)cc3)CC2)sc2nc3n(c(=O)c12)CCC3 | i | i | i | i | i | i | nt
O=C(NCC(c1ccco1)N1CCCCC1)c1cccc(NS(=O)(=O)c2ccc(Br)cc2)c1 (stereo not given) | i | i | i | i | i | i | nt
N=c1occ(C(=O)c2cc(F)ccc2O)cc1C(=O)NC1CCCCC1 | i | i | i | 4.9 | i | i | i
CC(=O)c1sc(NC(=O)C=C(C)C)nc1C | i | i | i | 5.3 | i | i | i
COc1cccc2sc3ccc(C#CC4(O)CCCCC4)cc3c(=O)c12 | i | i | i | i | i | i | nt
O=c1/c(=C/c2ccco2)sc2n1CN(c1ccccc1)CN=2 | i | i | i | 5.0 | i | i | 6.1
O=C(CCC1CCCN(C(=O)C2CCCC2)C1)NCc1ccc(F)c(F)c1 (stereo not given) | i | i | i | i | i | i | nt
NS(=O)(=O)c1ccc(N=NN2CCCCC2)cc1 | i | i | i | 5.3 | i | i | i
Nc1ccc(C=Cc2ccc(N)cc2)cc1 | i | i | i | 5.2 | nt | i | i
COc1ccc(/C=N/NC(=O)c2cccnc2)cc1COc1ccc([N+](=O)[O-])c(C)c1 | i | i | i | 4.7 | i | i | i
Cc1ccc(S(=O)(=O)Nc2cccnc2)cc1C | i | i | i | i | i | i | nt
COc1cccc(NC(=O)CN(C)C(=O)c2cc(-c3ccco3)nc3ccccc23)c1 | i | i | i | i | i | i | nt
Cc1ccc(S(=O)(=O)N(C)CC(=O)Nc2ccccc2N2CCCC2)cc1 | i | i | i | i | i | i | nt
CN=c1sc2c(n1C)C(=O)c1ccccc1C2=O | i | i | i | 9.7 | nt | i | 7.0
CCc1ccccc1NC(=O)Cn1nnc(-c2cccs2)n1 | i | i | i | i | i | i | nt
COc1ccc2c(C)cc(SCC(=O)Nc3nsc(-c4ccc(C)cc4)n3)nc2c1 | i | i | i | i | i | i | nt
COc1cc(CC(=O)O)c([N+](=O)[O-])cc1OC | i | i | i | i | i | i | nt
CN(C)/C=N/c1ncc(C(=O)c2ccccc2)s1 | i | i | i | 5.6 | i | i | 4.7
C[C@H](CCC(=O)O)[C@H]1CC[C@H]2[C@@H]3[C@H](O)C[C@@H]4C[C@H](O)CC[C@]4(C)[C@H]3CC[C@]12C | i | i | i | i | i | i | nt
COC(=O)[C@]12CCCCC=C1N(CCc1ccc(OC)c(OC)c1)C(=O)[C@H](CC(=O)NCc1cccc3ccccc13)C2 | nt | i | nt | i | nt | nt | nt
CCOC(=O)c1cc(C(=O)c2cc(F)ccc2O)coc1=N | i | i | i | i | i | i | nt
COC1C(OC(=O)/C=C/C=C/C=C/C=C/C(=O)O)CCC2(CO2)C1C1(C)OC1CC=C(C)C (stereo not given) (tested in a mixture with another compound) | i | i | i | 8.8 | nt | i | 12
COc1ccc(N(CCC#N)C(=O)/C(C#N)=C/c2cccs2)cc1 | i | i | i | 5.5 | i | i | i
O=c1/c(=C/c2ccco2)sc2n1CN(c1cccc(Br)c1)CN=2 | i | i | i | 5.2 | i | i | i
COc1ccc(C2=NN(C(=O)c3ccco3)C(c3cc4ccccc4nc3Cl)C2)cc1 (stereo not given) | nt | nt | nt | nt | i | nt | nt
SMILES | NadD inh | GalR3 antag | MsrA act | MsrA inhibitor | NR2E3 ag-1 | NR2E3 ag-2 | MsrA inh confirm
CC(C)(CO)Nc1ccc([N+](=O)[O-])cc1[N+](=O)[O-] | i | i | i | 5.3 | i | i | i
Cc1ccnc(NS(=O)(=O)c2ccc(NC(=O)/C=C/c3cccs3)cc2)n1 | i | i | i | 5.9 | i | i | i
COCCCNC(=S)N(CCCO)Cc1cc2cc3c(cc2[nH]c1=O)OCCO3 | i | i | i | 5.0 | i | i | i
CCOC(=O)N1CCc2c(sc3nc(SC(C)C)n(N)c(=O)c23)C1 | i | i | i | i | i | i | nt
CC(=O)c1sc(NC(=O)c2ccc(Br)o2)nc1C | i | i | i | 5.6 | i | i | i
CN(C)/C=C1/N=C(c2ccccc2)OC1=O | i | i | i | 7.3 | i | i | 6.9
CC(/C=C/c1ccc2c(c1)OCO2)=N/NC(=O)c1cccnc1 | i | i | i | 7.2 | i | i | 5.5
CCN(c1ccccc1)S(=O)(=O)c1ccc2c(c1)N(C(C)=O)CCO2 | i | i | i | i | i | i | nt
COCCNC(=O)/C(C#N)=C1\N=C(NC(=O)c2ccco2)c2ccccc21 | i | i | i | 4.8 | nt | i | i
CCC(C)n1cnc2c(c1=O)c1nc3ccccc3nc1n2Cc1ccc(OC)cc1 (stereo not given) | i | i | i | i | i | i | nt
C#CCNC(=O)C[C@@H]1C[C@@]2(C(=O)OCC)CCCC=C2N(Cc2cccc3ccccc23)C1=O | i | i | i | i | nt | i | nt

Screening data as filed in PubChem.
